Reference: ChEMBL document CHEMBL1123923, “Steroidal silicon side-chain analogues as potential antifertility agents” (1987)

species on record: Rattus norvegicus; experiment: Antifertility activity measured as minimum protective dose for prevention of pregnancy in rats; assay type: functional; parameters: unit not given here
Outline: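 Oral dosing in adult cycling female rats selected in the proestrous phase, 10 animals per dose, with treatment starting on the day of proestrus.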

Q: For CCCC[Si](C)(C)C#C[C@]1(O)CC[C@H]2[C@@H]3CCc4cc(O)ccc4[C@H]3CC[C@@]21C, which Antifertility potency is on record?
A: 300

Q: C[C@]12CC[C@@H]3c4ccc(O)cc4CC[C@H]3[C@@H]1CC[C@@]2(O)C#C[Si](C)(C)CBr was tested. Which Antifertility potency did it give?
A: 200

Q: Which Antifertility potency does the source give for C=C([C@]1(O)CC[C@H]2[C@@H]3CCc4cc(O)ccc4[C@H]3CC[C@@]21C)[Si](C)(C)C here?
A: 2

Q: Which Antifertility potency does the source give for C=C[Si](C)(C#C[C@]1(O)CC[C@H]2[C@@H]3CCc4cc(O)ccc4[C@H]3CC[C@@]21C)CC (stereo partly drawn) here?
A: 300

Q: Which Antifertility potency does the source give for C[C@]12CC[C@@H]3c4ccc(O)cc4CC[C@H]3[C@@H]1CC[C@@]2(O)C#C[Si](C)(C)CCl here?
A: 150

Q: For CCCC[Si](C#C[C@]1(O)CC[C@H]2[C@@H]3CCc4cc(O)cc(C(C)=O)c4[C@H]3CC[C@@]21C)(CCCC)CCCC, which Antifertility potency is on record?
A: 0

Q: How did the Antifertility potency turn out when C=CC[Si](C#C[C@]1(O)CC[C@H]2[C@@H]3CCc4cc(O)ccc4[C@H]3CC[C@@]21C)(CC)CC was run?
A: 300

Q: How did the Antifertility potency turn out when CCC[Si](C#C[C@]1(O)CC[C@H]2[C@@H]3CCc4cc(O)ccc4[C@H]3CC[C@@]21C)(CC)CC was run?
A: 300

Q: How did the Antifertility potency turn out when CCC[Si](C=C[C@]1(O)CC[C@H]2[C@@H]3CCc4cc(O)ccc4[C@H]3CC[C@@]21C)(CCC)CCC was run?
A: 0

Q: CCC(C)[Si](C#C[C@]1(O)CC[C@H]2[C@@H]3CCc4cc(O)ccc4[C@H]3CC[C@@]21C)(CC)CC (stereo partly drawn) was tested. Which Antifertility potency did it give?
A: 300

Q: Which Antifertility potency does the source give for C=C([C@]1(O)CC[C@H]2[C@@H]3CCc4cc(O)ccc4[C@H]3CC[C@@]21C)[Si](CCC)(CCC)CCC here?
A: 2

Q: Which Antifertility potency does the source give for CC[Si](O)(C#C[C@]1(O)CC[C@H]2[C@@H]3CCc4cc(O)ccc4[C@H]3CC[C@@]21C)CC here?
A: 300

Q: For C[C@]12CC[C@@H]3c4ccc(O)cc4CC[C@H]3[C@@H]1CC[C@@]2(O)C#C[Si](C)(C)Cc1ccccc1, which Antifertility potency is on record?
A: 300

Q: CC[Si](C#C[C@]1(O)CC[C@H]2[C@@H]3CCc4cc(O)ccc4[C@H]3CC[C@@]21C)(CC)C(C)(C)C was tested. Which Antifertility potency did it give?
A: 300

Q: How did the Antifertility potency turn out when CCCCCC[Si](C#C[C@]1(O)CC[C@H]2[C@@H]3CCc4cc(O)ccc4[C@H]3CC[C@@]21C)(CC)CC was run?
A: 15

Q: Which Antifertility potency does the source give for C[C@]12CC[C@@H]3c4ccc(O)cc4CC[C@H]3[C@@H]1CC[C@@]2(O)C#C[Si](C)(C)C here?
A: 33

Q: How did the Antifertility potency turn out when CCCC[Si](C#C[C@]1(O)CC[C@H]2[C@@H]3CCc4cc(O)ccc4[C@H]3CC[C@@]21C)(CCCC)CCCC was run?
A: 0

Q: Which Antifertility potency does the source give for CC[Si](/C=C\[C@]1(O)CC[C@H]2[C@@H]3CCc4cc(O)ccc4[C@H]3CC[C@@]21C)(CC)CC here?
A: 10

Q: With C#C[Si](C#C[C@]1(O)CC[C@H]2[C@@H]3CCc4cc(O)ccc4[C@H]3CC[C@@]21C)(CC)CC as the molecule, how does the Antifertility potency read?
A: 600

Q: CC[Si]1(C#C[C@]2(O)CC[C@H]3[C@@H]4CCc5cc(O)ccc5[C@H]4CC[C@@]32C)CCCC1 was tested. Which Antifertility potency did it give?
A: 500

Q: How did the Antifertility potency turn out when C[C@]12CC[C@@H]3c4ccc(O)cc4CC[C@H]3[C@@H]1CC[C@@]2(O)/C=C/[Si](C)(C)C was run?
A: 0

Q: With C#C[C@]1(O)CC[C@H]2[C@@H]3CCc4cc(O)ccc4[C@H]3CC[C@@]21C [ETHINYL ESTRADIOL] as the molecule, how does the Antifertility potency read?
A: 100

Q: For CC[Si](C#C[C@]1(O)CC[C@H]2[C@@H]3CCc4cc(OC5CCCC5)ccc4[C@H]3CC[C@@]21C)(CC)CC, which Antifertility potency is on record?
A: 300

species on record: Rattus norvegicus; experiment: Separation of antifertility from estrogenic activity in rats was measured; assay type: functional

Q: For CCCC[Si](C)(C)C#C[C@]1(O)CC[C@H]2[C@@H]3CCc4cc(O)ccc4[C@H]3CC[C@@]21C, which Separation is on record?
A: 15

Q: With C[C@]12CC[C@@H]3c4ccc(O)cc4CC[C@H]3[C@@H]1CC[C@@]2(O)C#C[Si](C)(C)CBr as the molecule, how does the Separation read?
A: 7.4

Q: Which Separation does the source give for C=C([C@]1(O)CC[C@H]2[C@@H]3CCc4cc(O)ccc4[C@H]3CC[C@@]21C)[Si](C)(C)C here?
A: 5

Q: With C=C[Si](C)(C#C[C@]1(O)CC[C@H]2[C@@H]3CCc4cc(O)ccc4[C@H]3CC[C@@]21C)CC (stereo partly drawn) as the molecule, how does the Separation read?
A: 11

Q: Which Separation does the source give for C[C@]12CC[C@@H]3c4ccc(O)cc4CC[C@H]3[C@@H]1CC[C@@]2(O)C#C[Si](C)(C)CCl here?
A: 9

Q: For C=CC[Si](C#C[C@]1(O)CC[C@H]2[C@@H]3CCc4cc(O)ccc4[C@H]3CC[C@@]21C)(CC)CC, which Separation is on record?
A: 7

Q: For CCC[Si](C#C[C@]1(O)CC[C@H]2[C@@H]3CCc4cc(O)ccc4[C@H]3CC[C@@]21C)(CC)CC, which Separation is on record?
A: 8

Q: For CCC(C)[Si](C#C[C@]1(O)CC[C@H]2[C@@H]3CCc4cc(O)ccc4[C@H]3CC[C@@]21C)(CC)CC (stereo partly drawn), which Separation is on record?
A: 5

Q: C=C([C@]1(O)CC[C@H]2[C@@H]3CCc4cc(O)ccc4[C@H]3CC[C@@]21C)[Si](CCC)(CCC)CCC was tested. Which Separation did it give?
A: 4

Q: For CC[Si](O)(C#C[C@]1(O)CC[C@H]2[C@@H]3CCc4cc(O)ccc4[C@H]3CC[C@@]21C)CC, which Separation is on record?
A: 27

Q: For C[C@]12CC[C@@H]3c4ccc(O)cc4CC[C@H]3[C@@H]1CC[C@@]2(O)C#C[Si](C)(C)Cc1ccccc1, which Separation is on record?
A: 25

Q: CC[Si](C#C[C@]1(O)CC[C@H]2[C@@H]3CCc4cc(O)ccc4[C@H]3CC[C@@]21C)(CC)C(C)(C)C was tested. Which Separation did it give?
A: 10

Q: For CCCCCC[Si](C#C[C@]1(O)CC[C@H]2[C@@H]3CCc4cc(O)ccc4[C@H]3CC[C@@]21C)(CC)CC, which Separation is on record?
A: 3

Q: Which Separation does the source give for C[C@]12CC[C@@H]3c4ccc(O)cc4CC[C@H]3[C@@H]1CC[C@@]2(O)C#C[Si](C)(C)C here?
A: 4.7

Q: Which Separation does the source give for CC[Si](/C=C\[C@]1(O)CC[C@H]2[C@@H]3CCc4cc(O)ccc4[C@H]3CC[C@@]21C)(CC)CC here?
A: 20

Q: With C#C[Si](C#C[C@]1(O)CC[C@H]2[C@@H]3CCc4cc(O)ccc4[C@H]3CC[C@@]21C)(CC)CC as the molecule, how does the Separation read?
A: 16

Q: CC[Si]1(C#C[C@]2(O)CC[C@H]3[C@@H]4CCc5cc(O)ccc5[C@H]4CC[C@@]32C)CCCC1 was tested. Which Separation did it give?
A: 4.2

biological target: Estrogen receptor (Rattus norvegicus) (UniProt P06211+Q62986)

Q: Which Estrogenic potency does the source give for CC[Si](C#C[C@]1(OC(=O)n2ccnc2)CC[C@H]2[C@@H]3CCc4cc(OC)ccc4[C@H]3CC[C@@]21C)(CC)CC here?
A: 3

Q: Which Estrogenic potency does the source give for CCCC[Si](C)(C)C#C[C@]1(O)CC[C@H]2[C@@H]3CCc4cc(O)ccc4[C@H]3CC[C@@]21C here?
A: 20

Q: How did the Estrogenic potency turn out when C[C@]12CC[C@@H]3c4ccc(O)cc4CC[C@H]3[C@@H]1CC[C@@]2(O)C#C[Si](C)(C)CBr was run?
A: 27

Q: How did the Estrogenic potency turn out when C=C([C@]1(O)CC[C@H]2[C@@H]3CCc4cc(O)ccc4[C@H]3CC[C@@]21C)[Si](C)(C)C was run?
A: 0.4

Q: Which Estrogenic potency does the source give for C=C[Si](C)(C#C[C@]1(O)CC[C@H]2[C@@H]3CCc4cc(O)ccc4[C@H]3CC[C@@]21C)CC (stereo partly drawn) here?
A: 28

Q: For C[C@]12CC[C@@H]3c4ccc(O)cc4CC[C@H]3[C@@H]1CC[C@@]2(O)C#C[Si](C)(C)CCl, which Estrogenic potency is on record?
A: 17

Q: Which Estrogenic potency does the source give for CCCC[Si](C#C[C@]1(O)CC[C@H]2[C@@H]3CCc4cc(O)cc(C(C)=O)c4[C@H]3CC[C@@]21C)(CCCC)CCCC here?
A: 4

Q: With C=CC[Si](C#C[C@]1(O)CC[C@H]2[C@@H]3CCc4cc(O)ccc4[C@H]3CC[C@@]21C)(CC)CC as the molecule, how does the Estrogenic potency read?
A: 44

Q: How did the Estrogenic potency turn out when CCC[Si](C#C[C@]1(O)CC[C@H]2[C@@H]3CCc4cc(O)ccc4[C@H]3CC[C@@]21C)(CC)CC was run?
A: 39

Q: How did the Estrogenic potency turn out when CCC[Si](C=C[C@]1(O)CC[C@H]2[C@@H]3CCc4cc(O)ccc4[C@H]3CC[C@@]21C)(CCC)CCC was run?
A: 0.05

Q: With CCC(C)[Si](C#C[C@]1(O)CC[C@H]2[C@@H]3CCc4cc(O)ccc4[C@H]3CC[C@@]21C)(CC)CC (stereo partly drawn) as the molecule, how does the Estrogenic potency read?
A: 57

Q: C=C([C@]1(O)CC[C@H]2[C@@H]3CCc4cc(O)ccc4[C@H]3CC[C@@]21C)[Si](CCC)(CCC)CCC was tested. Which Estrogenic potency did it give?
A: 0.5

Q: CC[Si](O)(C#C[C@]1(O)CC[C@H]2[C@@H]3CCc4cc(O)ccc4[C@H]3CC[C@@]21C)CC was tested. Which Estrogenic potency did it give?
A: 11

Q: C[C@]12CC[C@@H]3c4ccc(O)cc4CC[C@H]3[C@@H]1CC[C@@]2(O)C#C[Si](C)(C)Cc1ccccc1 was tested. Which Estrogenic potency did it give?
A: 12

Q: CC[Si](C#C[C@]1(O)CC[C@H]2[C@@H]3CCc4cc(O)ccc4[C@H]3CC[C@@]21C)(CC)C(C)(C)C was tested. Which Estrogenic potency did it give?
A: 31

Q: Which Estrogenic potency does the source give for CCCCCC[Si](C#C[C@]1(O)CC[C@H]2[C@@H]3CCc4cc(O)ccc4[C@H]3CC[C@@]21C)(CC)CC here?
A: 5.2

Q: Which Estrogenic potency does the source give for C[C@]12CC[C@@H]3c4ccc(O)cc4CC[C@H]3[C@@H]1CC[C@@]2(O)C#C[Si](C)(C)C here?
A: 7

Q: With CCCC[Si](C#C[C@]1(O)CC[C@H]2[C@@H]3CCc4cc(O)ccc4[C@H]3CC[C@@]21C)(CCCC)CCCC as the molecule, how does the Estrogenic potency read?
A: 2.5

Q: CC[Si](/C=C\[C@]1(O)CC[C@H]2[C@@H]3CCc4cc(O)ccc4[C@H]3CC[C@@]21C)(CC)CC was tested. Which Estrogenic potency did it give?
A: 0.5

Q: C#C[Si](C#C[C@]1(O)CC[C@H]2[C@@H]3CCc4cc(O)ccc4[C@H]3CC[C@@]21C)(CC)CC was tested. Which Estrogenic potency did it give?
A: 37

Q: Which Estrogenic potency does the source give for CC[Si]1(C#C[C@]2(O)CC[C@H]3[C@@H]4CCc5cc(O)ccc5[C@H]4CC[C@@]32C)CCCC1 here?
A: 120

Q: With C[C@]12CC[C@@H]3c4ccc(O)cc4CC[C@H]3[C@@H]1CC[C@@]2(O)/C=C/[Si](C)(C)C as the molecule, how does the Estrogenic potency read?
A: 0.2

Q: CC[Si](C#C[C@]1(O)CC[C@H]2[C@@H]3CCc4cc(OC5CCCC5)ccc4[C@H]3CC[C@@]21C)(CC)CC was tested. Which Estrogenic potency did it give?
A: 24
